A selection: hits, their analogues and other compounds. The true share with any hit is near 3.4%.
PKD1 inh: inhibitors of human PKD1 kinase; PKD1 kinase fluorescence polarization assay; inhibition, % (no concentration beside the values); Q15139; AID 797; actives 0.056% (n = 200,000); in the data active = inhibition above about 50%
Cl transport mod: KCC2 (human) Cl- transport modulation | Q9H2X9 | KCC2 cells, thallium flux FluoZin-2 fluorescence | B-score of Tl+ flux slope (higher = more flux/activation; lower = inhibition) at 10 µM | actives 2.2% (n = 190,000) | AID 1456;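 active = thallium flux slope and its plate-corrected score both differing from the plate sample mean at a set confidence after two filtering rounds, in either direction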;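 note: slope of fluorescence scaled to starting intensity during 10 to 20 s after thallium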
ROMK primary: human ROMK K+ channel modulation, primary screen | Tet-inducible ROMK, thallium flux fluorescence; actives lie on both sides | B-score at 10 µM | actives 2% (n = 130,000);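 active = signal ratio slope over the read window, or its plate-corrected B-score, at least 3 SD from the plate mean, either direction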;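 note: B-score of the F/F0 ratio slope over 7 to 12 s after thallium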
Target sequence (P48048 whole entry, looked up): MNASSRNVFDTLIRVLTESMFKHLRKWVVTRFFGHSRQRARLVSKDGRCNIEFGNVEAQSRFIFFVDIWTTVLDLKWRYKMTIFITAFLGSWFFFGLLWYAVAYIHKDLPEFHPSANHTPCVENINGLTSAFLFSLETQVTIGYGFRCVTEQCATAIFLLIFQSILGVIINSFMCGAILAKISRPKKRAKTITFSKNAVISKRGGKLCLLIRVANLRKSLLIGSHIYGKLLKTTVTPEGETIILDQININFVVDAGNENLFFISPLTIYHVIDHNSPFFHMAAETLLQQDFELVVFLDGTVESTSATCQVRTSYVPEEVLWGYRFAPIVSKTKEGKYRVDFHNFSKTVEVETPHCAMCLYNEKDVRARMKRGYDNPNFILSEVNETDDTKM
p97 inhibitor: human p97 ATPase inhibition; recombinant p97 ATPase, Kinase-Glo ATP luminescence, 3 h; inhibition, % at 8 µM; actives 0.42% (n = 220,000); P55072; in the data active = inhibition above about 15%;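 note: 0% = DMSO vehicle and 100% = wells lacking enzyme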
DTT redox prof: compounds producing H2O2 with reducing agent – biochemical, NIH compound library profiling, artefact control for MLSCN library redox annotation, primary screen | DTT-dependent redox cycling H2O2, phenol red/HRP absorbance; 100% = 100 µM peroxide control, 0% = buffer | activation, % at 10 µM | actives 0.03% (n = 200,000);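 active = activation of at least 50% relative to the plate's high and low controls in the primary single-dose screen; inactive = activation below 50%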;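 note: compound incubated with DTT at 0.8 mM final as the reducing agent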
MDM2 E3 inh: inhibitors of human Mdm2 E3 ubiquitin ligase | actives 0.11% (n = 210,000) | signal enhancement, % at 5 µM | cell-based MDM2 ubiquitination luciferase reporter, 2 h; 0 = plate control, 100 = twice control, blank-subtracted;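 active = signal enhancement of 30% or more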;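 note: luminescence tracks abundance of the self-degrading MDM2-luciferase fusion protein; higher signal means inhibition of MDM2 E3 ligase activity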
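Material: Stable MDM2–luciferase fusion reporter cells | Amount: 2000 cells seeded into each well | Dosing: One concentration, 5 µM, with 0.2% DMSO | Incubation: 4 h cell settling then 2 h compound exposure, 37 °C | Measured by: Luciferase luminescence | Read-out basis: % enhancement relative to plate controls after blank subtraction | Benchmarks: Control and blank well means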
ROMK retest: retested hit modulating human ROMK potassium channel; actives 54% (n = 3,000); shares compounds with ROMK primary; ROMK thallium flux, fluorescence ratio; active compounds read low; normalized thallium flux (F/F0 slope) at 10 µM;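 active = Flux at 10 µM at least 3 SD below or above vehicle control mean in one or both replicates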
The depositor's hits bear a star; x = not tested or not shown.

SMILES | PKD1 inh | Cl transport mod | ROMK primary | p97 inhibitor | DTT redox prof | MDM2 E3 inh | ROMK retest
CC1CCC(C(C)C)C(OC(=O)Cn2c(COc3ccccc3)[n+](C)c3ccccc32)C1 (configuration not stated) | x | 0.017 | -8.83* | 4.4 | x | -9.6 | 0.0374*
O=C(CN1CCCC1)Nc1ccc(Cl)cc1C(=O)c1ccccc1 | 1.5 | 0.919 | -0.525 | -1.6 | 0.3 | -4.0 | x
COc1ccccc1CCNC1CCC(C(C)(C)C)CC1 (configuration not stated) | -1.5 | -0.04 | -5.83* | -4.6 | -4.9 | 9.3 | 0.0589*
Cn1c(O)c(/C=C/C=Nc2ccccc2)c(=O)n(C)c1=O | -6.8 | -1.52 | x | 1.3 | 0.3 | -7.8 | 0.0513*
CCc1nc(N2CCNCC2)c(C#N)c2c1CSC(C)(C)C2 | -0.9 | -0.275 | -3.72* | -1.1 | -0.6 | -26.4 | 0.0747
Cc1c(CCN)ccc2c1[nH]c1ccccc12 | x | -2.54 | -3.23* | 0.3 | x | -15.0 | 0.0656*
O=C1C2CCCN2C(c2cccnc2)N1c1ccc(Cl)cc1 (configuration not stated) | -9.7 | 0.178 | x | 1.5 | -2.2 | -0.4 | x
COc1ccc(-n2c(=O)[nH]c3ccccc3c2=O)c(OC)c1 | -11.1 | 0.162 | 0.151 | 5.9 | 0.5 | 8.8 | x
Cn1c(O)c(C=Nc2ccccc2-c2ccccc2)c(=O)n(C)c1=O | x | -1.17 | 0.175 | 2.1 | x | -5.3 | x
Cc1[nH]c2c(C(F)(F)F)cccc2c1CCN | 1.4 | -0.0986 | -0.885 | -3.9 | -1.0 | -14.0 | x
O=C1NC(=O)C(CCc2ccncc2)(Cc2ccc([N+](=O)[O-])cc2)C(=O)N1 | -5.1 | -0.117 | 0.0817 | 2.0 | -0.1 | x | x
CN1CCN(/N=C/c2c(O)n(C)c(=O)n(C)c2=O)CC1 | -8.1 | 0.683 | -0.385 | -0.6 | -0.8 | -12.8 | x
C=CCn1c(O)c(C=Nc2c(C)n(C)n(-c3ccccc3)c2=O)c(=O)[nH]c1=O | x | 0.139 | 1.38 | 7.9 | x | -5.8 | x
O=C1NC(=O)N(c2ccccc2)C(=O)/C1=C/C=C/c1ccco1 | x | -1.43 | -9.61* | -2.7 | x | 9.8 | 0.0461*
Cc1nonc1OCCNCCNc1ccc([N+](=O)[O-])c2cccnc12 | -2.4 | 0.281 | -5.29* | -1.3 | -0.1 | -6.6 | 0.0532*
CC12CN3CCN(CC(C3)C1O)C2 (configuration not stated) | -6.9 | -3.1 | x | 7.5 | -0.2 | -23.7 | 0.0767
O=c1c2ccccc2nc(-c2ccccc2)n1-c1cccc(O)c1 | -0.4 | 0.272 | -0.421 | 5.4 | -0.3 | -8.1 | x
OC1(c2ccccc2F)CC2CCC(C1)N2CCN1CCOCC1 (configuration not stated) | -13.9 | 0.541 | 0.216 | 5.3 | 1.3 | -8.8 | x
Cc1cccc(N2C(=O)NC(=O)/C(=C\C=C\c3ccco3)C2=O)c1 | x | -1.73 | -14.3* | 0.3 | x | 15.6 | 0.0459*
Cc1ccc(N2C(=O)NC(=O)/C(=C\C=C\c3ccco3)C2=O)cc1 | x | -1.39 | x | 6.7 | x | x | x
Cc1ccc(N2C(=O)NC(=O)/C(=C\C=C\c3ccco3)C2=O)cc1C | -4.3 | 0.354 | -8.65* | 10.0 | -0.3 | 53.0* | 0.0392*
CCOC(=O)C1=C(C)OC(N)=C(C(=O)OCC)C12C(=O)Nc1ccc(Br)cc12 (configuration not stated) | 2.0 | -0.612 | x | -1.6 | 1.3 | -28.9 | x
CCCCCn1c(=O)c(C(=O)Nc2ccccc2S(N)(=O)=O)c(O)c2ccccc21 | 0.7 | -1.53 | 0.896 | -1.1 | -0.3 | -14.4 | x
CC(=NCc1ccco1)c1c(O)n(-c2ccc(Cl)cc2)c(=O)[nH]c1=O | x | 0.175 | x | 8.7 | x | -5.0 | x
O=C1NC(=O)C(=Cc2coc3ccc(O)cc3c2=O)C(=O)N1 | x | x | x | 9.3 | x | 9.6 | 0.0428*
O=C(COc1ccc(Cl)cc1)N1CCN(Cc2ccc([N+](=O)[O-])cc2)CC1 | 0.8 | -1.93 | -6.47* | -6.9 | -0.2 | -15.6 | 0.0489*
CN(C)C(Cc1ccccc1)C(=O)c1ccccc1 (configuration not stated) | -1.9 | -2.11 | x | 3.6 | -0.2 | -4.2 | 0.0814

Compound activity: PubChem BioAssay, several laboratories
